Results taken from BindingDB's records for doi:10.1021/jm301253y (University of Florida, 2013).

How the values were obtained:
[1] = target: Melanocortin receptor 4 (Mus musculus, UniProt P56450); test: Agonist activity at mouse MC4 receptor expressed in HEK293 cells after 6 hrs by cAMP-based beta-galactosidase reporter gene assay
In short: (§1)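 HEK-293 cells stably expressing the mouse receptor, kept in DMEM with 10% fetal calf serum, transfected with CRE/β-galactosidase reporter. Efficacy is relative to NDP-MSH on the same plate. EC50 is the mean of duplicate wells from three or more independent experiments, fitted by nonlinear least squares.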

[2] = target: Melanocortin receptor 3 (Mus musculus, UniProt P33033); test: Agonist activity at mouse MC3 receptor expressed in HEK293 cells after 6 hrs by cAMP-based beta-galactosidase reporter gene assay; in short: as §1
[3] = target: Melanocyte-stimulating hormone receptor (Mus musculus, UniProt Q01727); test: Agonist activity at mouse MC1 receptor expressed in HEK293 cells after 6 hrs by cAMP-based beta-galactosidase reporter gene assay; in short: as §1
[4] = target: Melanocortin receptor 5 (Mus musculus, UniProt P41149); test: Agonist activity at mouse MC5 receptor expressed in HEK293 cells after 6 hrs by cAMP-based beta-galactosidase reporter gene assay; in short: as §1
Melanocortin receptor 5, sequence (P41149 whole entry): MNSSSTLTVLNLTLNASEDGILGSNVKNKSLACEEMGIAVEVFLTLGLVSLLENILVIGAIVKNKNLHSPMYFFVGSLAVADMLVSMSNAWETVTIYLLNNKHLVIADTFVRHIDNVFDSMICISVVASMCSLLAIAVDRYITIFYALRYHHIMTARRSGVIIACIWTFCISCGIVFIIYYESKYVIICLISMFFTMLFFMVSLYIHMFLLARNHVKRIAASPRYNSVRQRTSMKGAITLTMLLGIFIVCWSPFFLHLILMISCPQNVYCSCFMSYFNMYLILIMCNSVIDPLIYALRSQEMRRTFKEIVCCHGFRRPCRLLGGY

Melanocortin receptor 4, sequence (P56450 whole entry): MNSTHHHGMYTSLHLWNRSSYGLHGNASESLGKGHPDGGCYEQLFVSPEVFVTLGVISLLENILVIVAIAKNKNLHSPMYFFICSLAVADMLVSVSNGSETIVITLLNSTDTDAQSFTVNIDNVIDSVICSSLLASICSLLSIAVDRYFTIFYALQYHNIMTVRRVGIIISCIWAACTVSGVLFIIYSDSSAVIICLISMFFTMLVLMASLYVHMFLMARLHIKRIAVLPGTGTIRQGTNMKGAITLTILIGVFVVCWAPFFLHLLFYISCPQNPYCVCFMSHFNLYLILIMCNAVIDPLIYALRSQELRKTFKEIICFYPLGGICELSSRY
Melanocyte-stimulating hormone receptor, sequence (Q01727 whole entry): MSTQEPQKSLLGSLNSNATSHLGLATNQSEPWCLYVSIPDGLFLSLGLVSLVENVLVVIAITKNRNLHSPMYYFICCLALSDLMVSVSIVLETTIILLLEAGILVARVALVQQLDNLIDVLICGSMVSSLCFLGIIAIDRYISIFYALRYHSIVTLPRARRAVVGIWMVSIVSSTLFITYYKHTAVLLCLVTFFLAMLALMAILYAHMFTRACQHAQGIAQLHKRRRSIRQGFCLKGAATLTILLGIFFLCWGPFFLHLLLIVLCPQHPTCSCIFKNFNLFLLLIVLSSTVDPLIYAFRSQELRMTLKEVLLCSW
Melanocortin receptor 3, sequence (P33033 whole entry): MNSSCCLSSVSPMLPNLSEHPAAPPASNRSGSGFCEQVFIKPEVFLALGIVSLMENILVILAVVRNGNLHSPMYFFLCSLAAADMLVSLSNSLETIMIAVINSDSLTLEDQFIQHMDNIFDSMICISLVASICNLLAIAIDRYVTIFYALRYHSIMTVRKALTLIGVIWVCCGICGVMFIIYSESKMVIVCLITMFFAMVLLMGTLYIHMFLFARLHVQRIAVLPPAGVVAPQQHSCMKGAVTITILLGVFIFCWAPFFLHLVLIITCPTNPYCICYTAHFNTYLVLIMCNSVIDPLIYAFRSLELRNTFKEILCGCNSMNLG

- EC50 [1]: 1270 nM
- EC50 [2]: 7120 nM
- EC50 [3]: 16 nM
- EC50 [4]: 630 nM
SMILES: C[C@@H]1NC(=O)[C@H](CC(N)=O)NC(=O)[C@@H](Cc2c[nH]c3ccccc23)[C@]23CCCN2C(=O)[C@@H](CSCC3=O)NC(=O)[C@@H](Cc2ccccc2)NC(=O)[C@H](Cc2cnc[nH]2)NC(=O)[C@@H](NC(=O)[C@@H](N)Cc2ccc(O)cc2)CSSC[C@@H](C(=O)N[C@@H](Cc2ccc(O)cc2)C(N)=O)NC(=O)[C@H](Cc2ccccc2)NC1=O
